Source: publication PMC10041999 (Journal of chemical information and modeling, 2022)

Molecular target: T1, VapC1 (Haemophilus influenzae, UniProt Q4QNL7)
T1 sequence (Q4QNL7 1-134): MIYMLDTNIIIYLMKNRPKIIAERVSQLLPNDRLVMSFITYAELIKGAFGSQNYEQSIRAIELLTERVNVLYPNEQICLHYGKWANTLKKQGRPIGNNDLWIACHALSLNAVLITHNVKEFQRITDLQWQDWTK
Test: Biochemical VapC1 ribonuclease activity assay
Set-up: species or system nontypeable Haemophilus influenzae
Method in brief: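 Purified VapC1 (296 nM final) was preincubated with test compound, aurintricarboxylic acid positive control or DMSO for 30 min at room temperature in 1X RNaseAlert reaction buffer. Custom RNA substrate (5' Cy5, 3' Iowa Black RQ quencher; 100 nM final) was then added. Fluorescence (Ex 618, Em 671 nm) was read immediately and at 75 min. Activity was taken as the change between readings. Concentration-response used eleven concentrations.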

## Clc1ccc(C(c2ccc(Cl)cc2)n2cc[n+](C[C@@H](OCc3ccc(Cl)cc3Cl)c3ccc(Cl)cc3Cl)c2)cc1 [NCGC00015233]
  VapC1 inhibitor (result in words): confirmed VapC1 inhibtors
